Source: ChEMBL document CHEMBL4480464, “Bioactive Dimeric Acylphloroglucinols from the Mexican Fern Elaphoglossum paleaceum” (J Nat Prod, 2019)
Active and inactive are the calls of the source. The rule behind the calls is not given here.

Tests used:
SiHa = experiment: Cytotoxicity against human SiHa cells measured after 72 hrs by sulforhodamine B assay; format: functional, cell-based
In short: (§1)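 Sulforhodamine B assay on human cancer lines in RPMI-1640 with 10% FBS, 104 cells/mL, 37 °C, 5% CO2. Treated in triplicate at about 70% confluence with 0.16–20 μg/mL sample in DMSO for 72 h. IC50 taken as concentration giving 50% of control growth, from a log10 concentration versus % viable cells plot.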

MCF7 = experiment: Cytotoxicity against human MCF7 cells measured after 72 hrs by sulforhodamine B assay; format: functional, cell-based; details: MCF7, 72 h; in short: as §1
[1] = Cytotoxicity against human HF6 cells measured after 72 hrs by sulforhodamine B assay; format: functional, cell-based; in short: as §1
[2] = Selectivity index, ratio of IC50 for human HSF30 cells to IC50 for human HF6 cells
In short: (§2)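 SI calculated as IC50 in HFS-30 fibroblasts divided by IC50 in each cancer line, all from the 72 h sulforhodamine B assay.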

PC-3 = experiment: Cytotoxicity against human PC3 cells measured after 72 hrs by sulforhodamine B assay; format: functional, cell-based; details: PC-3, 72 h; in short: as §1
[3] = Cytotoxicity against human HSF30 cells measured after 72 hrs by sulforhodamine B assay; format: cell-based
In short: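 HFS-30 normal human skin fibroblasts grown in DMEM with 10% FBS at 37 °C, 5% CO2. Treated in triplicate at about 70% confluence with 0.16–20 μg/mL sample in DMSO for 72 h. Sulforhodamine B read-out. IC50 is concentration giving 50% of control growth.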

[4] = Selectivity index, ratio of IC50 for human HSF30 cells to IC50 for human SiHa cells; format: toxicity; details: HSF30 cells and SiHa cells, read-out: Ratio IC50; in short: as §2
[5] = Selectivity index, ratio of IC50 for human HSF30 cells to IC50 for human PC3 cells; format: toxicity; details: HSF30 cells and PC3 cells, read-out: Ratio IC50; in short: as §2
[6] = Selectivity index, ratio of IC50 for human HSF30 cells to IC50 for human MCF7 cells; format: toxicity; details: HSF30 cells and MCF7 cells, read-out: Ratio IC50; in short: as §2
[7] = Cytotoxicity against LPS-induced mouse RAW264.7 cells assessed as cell viability at 82 uM measured after 24 hrs by resazurin dye based fluorescence assay; details: LPS-induced RAW264.7 cells, read-out: Activity
In short: (§3)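 After the 24 h LPS (1 μg/mL) plus compound exposure and nitrite sampling, RAW264.7 wells given fresh DMEM-F12 with 10% heat-inactivated FBS plus resazurin (2 mM stock). Incubated a further 10 h at 37 °C, 5% CO2. Viability read as resorufin fluorescence. Vehicle Tween 80. Three independent experiments, mean ± SD.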

Rattus norvegicus = species: Rattus norvegicus; experiment: Selectivity index, ratio of IC50 for Wistar rat brain MAOB to Wistar rat brain MAOA
RAW264.7 [8] = experiment: Cytotoxicity against LPS-induced mouse RAW264.7 cells assessed as cell killing at 123 to 164 uM measured after 24 hrs by resazurin dye based fluorescence assay; details: raw264.7, 24 h; in short: as §3
RAW264.7 [9] = experiment: Cytotoxicity against LPS-induced mouse RAW264.7 cells assessed as effect on cell viability at 41 uM measured after 24 hrs by resazurin dye based fluorescence assay; details: raw264.7, 24 h; in short: as §3
RAW264.7 [10] = experiment: Antiinflammatory activity in mouse RAW264.7 cells assessed as inhibition of LPS-induced nitric oxide production at 41 uM after 24 hrs by Griess assay; format: functional, cell-based
In short: (§4)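 Murine RAW264.7 macrophages in DMEM-F12 with 10% heat-inactivated FBS, no antibiotics, 37 °C, 5% CO2. Cells (2 × 10^5 cells/mL) preincubated 1 h, then compound added in Tween 80 vehicle, then stimulated with LPS 1 μg/mL for 24 h. Nitrite in medium measured by Griess reagent, absorbance 540 nm, quantified against NaNO2 standard curve. Triplicate, mean ± SEM.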

[11] = biological target: T1, Amine oxidase [flavin-containing] A (Rattus norvegicus, UniProt P21396); experiment: Inhibition of Wistar rat brain MAOA using kynuramine as substrate preincubated for 15 mins followed by substrate addition and measured after 15 mins by fluorescence assay
T1 sequence (P21396 whole entry): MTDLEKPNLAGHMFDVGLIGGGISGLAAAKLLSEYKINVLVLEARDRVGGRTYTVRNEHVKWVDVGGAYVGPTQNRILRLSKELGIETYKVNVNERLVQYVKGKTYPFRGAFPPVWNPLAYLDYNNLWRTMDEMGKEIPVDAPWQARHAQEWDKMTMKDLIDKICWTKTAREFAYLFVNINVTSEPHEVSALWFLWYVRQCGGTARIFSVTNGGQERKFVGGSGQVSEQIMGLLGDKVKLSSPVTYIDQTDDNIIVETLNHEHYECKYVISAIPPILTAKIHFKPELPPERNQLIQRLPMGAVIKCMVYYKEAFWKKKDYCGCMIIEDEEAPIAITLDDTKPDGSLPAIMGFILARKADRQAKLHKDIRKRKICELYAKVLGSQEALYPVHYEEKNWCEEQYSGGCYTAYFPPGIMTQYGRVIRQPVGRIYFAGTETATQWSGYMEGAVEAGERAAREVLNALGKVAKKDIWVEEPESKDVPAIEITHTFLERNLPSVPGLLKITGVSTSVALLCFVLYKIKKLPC
In short: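 Unpurified mitochondrial homogenate from brains of male Wistar rats (180–220 g), adjusted to 2500 μg/mL protein in PBS pH 7.4. Sample from 10% DMSO stock, tested over 0.1–100 μg/mL. Enzyme and sample preincubated 15 min at 37 °C, kynuramine (1 mM) added, incubated 15 min at 37 °C, stopped with 2 M NaOH. Triplicate.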

[12] = biological target: T2, Amine oxidase [flavin-containing] B (Rattus norvegicus, UniProt P19643); experiment: Inhibition of Wistar rat brain MAOB using kynuramine as substrate preincubated for 15 mins followed by substrate addition and measured after 15 mins by fluorescence assay
T2 sequence (P19643 whole entry): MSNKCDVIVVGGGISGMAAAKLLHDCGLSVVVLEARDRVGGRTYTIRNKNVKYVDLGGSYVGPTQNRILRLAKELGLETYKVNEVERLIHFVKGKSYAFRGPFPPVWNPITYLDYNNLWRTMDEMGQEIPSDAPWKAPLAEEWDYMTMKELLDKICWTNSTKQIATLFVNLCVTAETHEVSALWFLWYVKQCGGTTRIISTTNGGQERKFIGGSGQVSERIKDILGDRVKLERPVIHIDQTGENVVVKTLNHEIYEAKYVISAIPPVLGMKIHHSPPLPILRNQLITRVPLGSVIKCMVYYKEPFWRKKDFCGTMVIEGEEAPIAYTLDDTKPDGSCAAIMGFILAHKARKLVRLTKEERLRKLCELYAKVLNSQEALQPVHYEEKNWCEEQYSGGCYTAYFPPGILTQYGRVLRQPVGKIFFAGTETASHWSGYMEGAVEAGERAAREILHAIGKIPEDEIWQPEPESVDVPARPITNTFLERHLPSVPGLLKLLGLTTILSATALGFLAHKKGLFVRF
In short: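 Enzyme: unpurified mitochondrial homogenate from brains (cerebellum removed) of adult male Wistar rats (180−220 g), adjusted to 2500 μg/mL protein in PBS pH 7.4. Samples dissolved in 10% DMSO, tested over 0.1−100 μg/mL. Kynuramine 1 mM substrate; pargyline 10 μM as MAO-B-selective reference. Both incubations at 37 °C; stopped with 2 M NaOH. 4-Hydroxyquinoline read at ex 315/em 380 nm. Triplicate; IC50 as mean ± standard error.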

RAW264.7 [13] = experiment: Cytotoxicity against LPS-induced mouse RAW264.7 cells assessed as effect on cell viability at 46 uM measured after 24 hrs by resazurin dye based fluorescence assay; details: raw264.7, 24 h; in short: as §3
RAW264.7 [14] = experiment: Cytotoxicity against LPS-induced mouse RAW264.7 cells assessed as cell killing at 92 to 185 uM measured after 24 hrs by resazurin dye based fluorescence assay; details: raw264.7, 24 h; in short: as §3
RAW264.7 [15] = experiment: Antiinflammatory activity in mouse RAW264.7 cells assessed as inhibition of LPS-induced nitric oxide production at 46 uM after 24 hrs by Griess assay; format: functional, cell-based; in short: as §4

SMILES	IC50 (SiHa)	IC50 (MCF7)	IC50 [1]	Ratio IC50 [2]	IC50 (PC-3)	IC50 [3]	selectivity ratio [4]	selectivity ratio [5]	selectivity ratio [6]	viability at 24 h, 82 µM [7]	Ratio IC50 (Rattus norvegicus)	Activity (RAW264.7 [8])	Activity (RAW264.7 [9])	inhibition (RAW264.7 [10])	IC50 [11]	IC50 [12]	Activity (RAW264.7 [13])	Activity (RAW264.7 [14])	inhibition (RAW264.7 [15])
COc1cc([C@@H]2c3cc4c(cc3[C@H](O)[C@H]3COC(=O)[C@H]23)OCO4)cc(OC)c1OC [PODOFILOX]	0.1 µM	0.005 µM	1 µM	0.002	0.2 µM	0.002 µM	0.02	0.11	0.45	–	–	–	–	–	–	–	–	–	–
CCCC(=O)c1c(O)c(CC2=C(O)[C@](C)(C/C=C(\C)CCC=C(C)C)C(O)=C(C(C)=O)C2=O)c(O)c(CC=C(C)C)c1OC	5.6 µM	> 10 µM	6.4 µM	0.013	2.9 µM	0.08 µM	0.015	0.029	0.0025	50%	3.5	100%	Non-Toxic	Active	1.3 µM	4.4 µM	–	–	–
CC(=O)O[C@H]1C(=O)[C@@]2(C)[C@H]([C@H](OC(=O)c3ccccc3)[C@]3(O)C[C@H](OC(=O)[C@H](O)[C@@H](NC(=O)c4ccccc4)c4ccccc4)C(C)=C1C3(C)C)[C@]1(OC(C)=O)CO[C@@H]1C[C@@H]2O [PACLITAXEL]	1.4 µM	0.05 µM	1.6 µM	0.001	0.15 µM	0.002 µM	–	–	–	–	–	–	–	–	–	–	–	–	–
CCCC(=O)c1c(OC)cc(O)c(CC2=C(O)[C@](C)(C/C=C(\C)CCC=C(C)C)C(O)=C(C(C)=O)C2=O)c1O	6 µM	> 10 µM	> 10 µM	0.0005	1.7 µM	0.009 µM	0.002	0.005	0.0002	–	0.1	–	–	–	31 µM	4.7 µM	Non-Toxic	100%	Active
C#CCN(C)Cc1ccccc1 [PARGYLINE]	–	–	–	–	–	–	–	–	–	–	–	–	–	–	–	0.22 µM	–	–	–
